Legend:
[1] = system: HL-60; experiment: Standard thymidine incorporation assay (TdR) was carried out for 48 hr with an 8 hr pulse of [3H]- thymidine (TdR8) (n=6) and ID50 value was evaluated; assay type: functional; settings: Homo sapiens, read-out: ID50 (the source's name)
How it was run: (§1)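 HL-60 leukemia suspension cultures grown in RPMI 1640/10% FBS at 37 °C, 5% CO2. Cells seeded at 5 × 10^4/well with inhibitors diluted from ethanol stocks. 48-h exposure, with 1.0 μCi [methyl-3H]thymidine (6.7 Ci/mmol) added for the last 8 h. Filter-harvested cells counted by liquid scintillation, uptake expressed as percent of control. Quadruplicate determinations. Results in μM.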

[2] = system: HL-60; experiment: Standard thymidine incorporation assay (TdR) was carried out for 48 hr and involved a 24-h pulse of [3H]- thymidine (n=5) and ID50 value was evaluated; assay type: functional; settings: Homo sapiens, read-out: ID50 (the source's name)
How it was run: (§2)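 HL-60 human promyelocytic leukemia cells in RPMI 1640 with 10% heat-inactivated FBS, 37 °C, 5% CO2. Log-phase cells seeded at 5 × 10^4/well with inhibitor dilutions from ethanol stocks (1 or 10 mg/mL). At 24 h, pulsed with 1.0 μCi [methyl-3H]thymidine (6.7 Ci/mmol) for a further 24 h. Harvested onto glass fiber filters and counted by liquid scintillation as % of control. Quadruplicate determinations. Values in μM.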

[3] = system: HL-60; experiment: Trypan blue exclusion assay (TB) was carried out for 48 h and the in vitro ID50 value was evaluated in the HL-60 leukemic cell system (n=3); assay type: functional; settings: Homo sapiens, HL-60, 48 h; read-out: ID50 (the source's name)
How it was run: (§3)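 HL-60 human promyelocytic leukemia cells were grown in suspension in RPMI 1640 with 10% heat-inactivated FBS, penicillin/streptomycin, 2 mM L-glutamine and 0.22% NaHCO3 at 37 °C under 5% CO2. Cells at 5 × 10^5/mL were exposed to various inhibitor concentrations diluted from ethanol stocks into medium for 48 h. Trypan blue in PBS was then added and viable cells were counted by hemocytometer. Triplicate determinations; values in μM.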

[4] = system: HL-60; experiment: Trypan blue exclusion assay (TB) was carried out for 48 hr and the in vitro ID50 value was evaluated in the HL-60 leukemic cell system (n=1); assay type: functional, Homo sapiens; settings: read-out: ID50 (the source's name); how it was run: as §3
[5] = system: HL-60; experiment: Standard thymidine incorporation assay (TdR) was carried out for 48 hr and involved a 24-h pulse of [3H]- thymidine (n=1) and ID50 value was evaluated; assay type: functional; settings: Homo sapiens, read-out: ID50 (the source's name); how it was run: as §2
[6] = system: HL-60; experiment: Trypan blue exclusion assay (TB) was carried out for 48 hr and the in vitro ID50 value was evaluated in the HL-60 leukemic cell system (n=4); assay type: functional; settings: Homo sapiens, HL-60, 48 h; read-out: ID50 (the source's name); how it was run: as §3
[7] = system: HL-60; experiment: Standard thymidine incorporation assay (TdR) was carried out for 48 hr with an 8 hr pulse of [3H]- thymidine (TdR8) (n=3) and ID50 value was evaluated; assay type: functional; settings: Homo sapiens, read-out: ID50 (the source's name); how it was run: as §1
[8] = system: HL-60; experiment: Standard thymidine incorporation assay (TdR) was carried out for 48 hr and involved a 24-h pulse of [3H]- thymidine (n=2) and ID50 value was evaluated; assay type: functional; settings: Homo sapiens, read-out: ID50 (the source's name); how it was run: as §2
[9] = system: HL-60; experiment: Trypan blue exclusion assay (TB) was carried out for 48 hr and the in vitro ID50 value was evaluated in the HL-60 leukemic cell system (n=2); assay type: functional; settings: Homo sapiens, HL-60, 48 h; read-out: ID50 (the source's name); how it was run: as §3
[10] = system: HL-60; experiment: Standard thymidine incorporation assay (TdR) was carried out for 48 hr with an 8 hr pulse of [3H]- thymidine (TdR8) (n=4) and ID50 value was evaluated; assay type: functional; settings: Homo sapiens, read-out: ID50 (the source's name); how it was run: as §1
[11] = system: HL-60; experiment: Standard thymidine incorporation assay (TdR) was carried out for 48 hr and involved a 24-h pulse of [3H]- thymidine (n=3) and ID50 value was evaluated; assay type: functional; settings: Homo sapiens, read-out: ID50 (the source's name); how it was run: as §2
[12] = system: HL-60; experiment: Standard thymidine incorporation assay (TdR) was carried out for 48 hr with an 8 hr pulse of [3H]- thymidine (TdR8) (n=7) and ID50 value was evaluated; assay type: functional; settings: Homo sapiens, read-out: ID50 (the source's name); how it was run: as §1
[13] = system: HL-60; experiment: Standard thymidine incorporation assay (TdR) was carried out for 48 h and involved a 24-h pulse of [3H]- thymidine (n=6) and ID50 value was evaluated; assay type: functional; settings: Homo sapiens, read-out: ID50 (the source's name); how it was run: as §2
[14] = system: HL-60; experiment: Trypan blue exclusion assay (TB) was carried out for 48 hr and the in vitro ID50 value was evaluated in the HL-60 leukemic cell system (n=9); assay type: functional; settings: Homo sapiens, HL-60, 48 h; read-out: ID50 (the source's name); how it was run: as §3
[15] = system: HL-60; experiment: Standard thymidine incorporation assay (TdR) was carried out for 48 hr with an 8 hr pulse of [3H]- thymidine (TdR8) (n=1) and ID50 value was evaluated; assay type: functional; settings: Homo sapiens, read-out: ID50 (the source's name); how it was run: as §1
[16] = system: HL-60; experiment: Standard thymidine incorporation assay (TdR) was carried out for 48 hr with an 8 hr pulse of [3H]- thymidine (TdR8) (n=5) and ID50 value was evaluated; assay type: functional; settings: Homo sapiens, read-out: ID50 (the source's name); how it was run: as §1
[17] = system: HL-60; experiment: Trypan blue exclusion assay (TB) was carried out for 48 hr and the in vitro ID50 value was evaluated in the HL-60 leukemic cell system (n=33); assay type: functional; settings: Homo sapiens, HL-60, 48 h; read-out: ID50 (the source's name); how it was run: as §3
[18] = system: HL-60; experiment: Standard thymidine incorporation assay (TdR) was carried out for 48 hr and involved a 24-h pulse of [3H]- thymidine (n=21) and ID50 value was evaluated; assay type: functional; settings: Homo sapiens, read-out: ID50 (the source's name); how it was run: as §2
[19] = system: HL-60; experiment: Standard thymidine incorporation assay (TdR) was carried out for 48 hr with an 8 hr pulse of [3H]- thymidine (TdR8) (n=16) and ID50 value was evaluated; assay type: functional; settings: Homo sapiens, read-out: ID50 (the source's name); how it was run: as §1

CCCCCCCCCCCCCCCCSCC(C[N+](C)(C)CC(O)CO)OC (stereo not drawn)
IC50 [1]: 1.9 µM
IC50 [2]: 3.05 µM
IC50 [3]: 3.62 µM

CCCCCCCCCCCCCCCCSCCOP(=O)([O-])OCC[N+](C)(C)C
IC50 ([4]; Homo sapiens, HL-60, 48 h): 4.15 µM
IC50 [5]: 5.16 µM

CCCCCCCCCCCCCCCCSCC(C[N+](C)(C)CCO)OC (stereo not drawn)
IC50 [6]: 3.86 µM
IC50 [7]: 3.37 µM
IC50 [2]: 4.34 µM

CCCCCCCCCCCCCCCCOCC(COP(=O)(O)OCCNC(C)C)OCC (stereo not drawn)
IC50 ([4]; Homo sapiens, HL-60, 48 h): 4.7 µM

CCCCCCCCCCCCCCCCCC(=O)NCCOP(=O)([O-])OCC[N+](C)(C)C
IC50 [8]: 7.02 µM
IC50 [9]: 4.56 µM
IC50 [10]: 5.73 µM

CCCCCCCCCCCCCCCCOCC(COP(=O)([O-])OCC[n+]1ccccc1)OCC (stereo not drawn)
IC50 ([4]; Homo sapiens, HL-60, 48 h): 2.64 µM
IC50 [11]: 2.56 µM

CCCCCCCCCCCCCCCCCCSCC(C[N+](C)(C)CCCO)OC (stereo not drawn)
IC50 [12]: 2.46 µM
IC50 [13]: 3.51 µM
IC50 [14]: 2.93 µM

CCCCCCCCCCCCCCCCCCCC(=O)NCC(COP(=O)([O-])OCC[N+](C)(C)C)OCC (stereo not drawn)
IC50 [8]: 3.39 µM
IC50 [10]: 2.71 µM
IC50 [3]: 3.17 µM

CCCCCCCCCCCCCCCCOCC(COCCCC[N+](C)(C)CCCO)OC (stereo not drawn)
IC50 [8]: 1.98 µM
IC50 [10]: 1.21 µM
IC50 [3]: 1.83 µM

CCCCCCCCCCCCSCC(C[N+](C)(C)C)OC (stereo not drawn)
IC50 [5]: 2.26 µM

CCCCCCCCCCCCCCCCSCC(C[N+]1(C)CCCC1)OCC (stereo not drawn)
IC50 [5]: 2.09 µM
IC50 [15]: 1.9 µM

CCCCCCCCCCCCCCCCCC(=O)N(C)CC(COP(=O)([O-])OCC[N+](C)(C)C)OC (stereo not drawn)
IC50 [8]: 4.02 µM
IC50 [10]: 3.44 µM
IC50 [3]: 3.97 µM

CCCCCCCCCCCCCCCCCCSCC(C)(COP(=O)([O-])OCC[N+](C)(C)C)OCC (stereo not drawn)
IC50 [9]: 3.83 µM

CCCCCCCCCCCCCCCCCC(=O)NCCCOP(=O)([O-])OCC[n+]1ccccc1
IC50 [3]: 4.16 µM
IC50 [11]: 4.33 µM

CCCCCCCCCCCCCCC(CSCC(COP(=O)([O-])OCC[N+](C)(C)C)OCC)OC (stereo not drawn)
IC50 [8]: 2.47 µM
IC50 [3]: 3.39 µM

CCCCCCCCCCCCCCCCCC(=O)NCCCOP(=O)([O-])OCC[N+](C)(C)C
IC50 [3]: 5.48 µM
IC50 [11]: 6.08 µM

CCCCCCCCCCCCCCCCOCC(COP(=O)([O-])OCC[N+](C)(C)C)(OC)OC
IC50 ([4]; Homo sapiens, HL-60, 48 h): 3.38 µM

CCCCCCC(=O)CCCCCCCCCOCC(COP(=O)([O-])OCC[N+](C)(C)C)OCC (stereo not drawn)
IC50 [8]: 21.9 µM
IC50 [9]: 13 µM

CCCCCCCCCCCCCCCCCCOCC(COP(=O)([O-])OCC[N+](C)(C)Cc1ccccc1)OCC (stereo not drawn)
IC50 ([4]; Homo sapiens, HL-60, 48 h): 3.65 µM

CCCCCCCCCCCCCCCCSCC(COP(=O)([O-])OCC[N+](C)(C)C)OCCC (stereo not drawn)
IC50 [8]: 2.19 µM
IC50 [3]: 2.73 µM

CCCCCCCCCCCCCCCCCC(=O)NCC(COP(=O)([O-])OCC[N+](C)(C)C)OCC (stereo not drawn)
IC50 [6]: 1.64 µM
IC50 [2]: 3.3 µM

CCCCCCCCCCCCCCCCSCC(C[N+](C)(C)CCO)OCCCCCC (stereo not drawn)
IC50 [5]: 7.15 µM

CCCCCCCCCCCCCCCCSCC(COP(=O)(O)OCC[N+](CC)(CC)CC)OCC (stereo not drawn)
IC50 ([4]; Homo sapiens, HL-60, 48 h): 3.31 µM

CCCCCCCCCCCCCCCCSCC(C[n+]1ccsc1)OC (stereo not drawn)
IC50 ([4]; Homo sapiens, HL-60, 48 h): 8.75 µM
IC50 [8]: 7.17 µM

CCCCCCCCCCCCCCCCSCC[n+]1ccccc1
IC50 [5]: 2.28 µM

CCCCCCCCCCCCCCCCSCC[N+](C)(C)CCO
IC50 [5]: 3.95 µM

CCCCCCCCCCCCCCCCCCOCC(C[N+]1(C)CCC(O)CC1)OCC (stereo not drawn)
IC50 [8]: 4.3 µM

CCCCCCCCOCC(C[N+](C)(C)C)OC (stereo not drawn)
IC50 [7]: 27 µM
IC50 [3]: 21.2 µM

CCCCCCCCCCCCCCCCOCC(C[S+](C)CCO)OC (stereo not drawn)
IC50 [16]: 2.03 µM
IC50 [3]: 2.49 µM
IC50 [11]: 2.01 µM

CCCCCCCCCCCCCCCCSCCC[N+]1(C)CCC(O)C1 (stereo not drawn)
IC50 [5]: 3.77 µM

CCCCCCCCCCCCCCCCSCC(COC)C[N+](C)(C)CCCO (stereo not drawn)
IC50 [5]: 3.46 µM

CCCCCCCCCCCCCCCCOCC(CSCC[N+](C)(C)C)OC (stereo not drawn)
IC50 [8]: 2.4 µM
IC50 [10]: 1.85 µM
IC50 [3]: 2.23 µM

CCCCCCCCCCCCCCCCCC(=O)NCC(COP(=O)([O-])OCC[N+](C)(C)C)OCCCCCCCCCCCCCC (stereo not drawn)
IC50 [11]: > 100 µM

CCCCCCCCCCCCCCCCOCC(C[n+]1cccc(CO)c1)OC (stereo not drawn)
IC50 [8]: 1.68 µM
IC50 [6]: 1.07 µM
IC50 [10]: 0.85 µM

CCCCCCCCCCCCCCCCCCOCC(C[N+]1(C)CCOCC1)OCC (stereo not drawn)
IC50 ([4]; Homo sapiens, HL-60, 48 h): 2.92 µM
IC50 [8]: 3.92 µM

CCCCCCCCCCCCCCCCSCC(COC)C[N+](C)(C)C (stereo not drawn)
IC50 [5]: 3.52 µM

CCCCCCCCCCCCCCCCSCC(C[N+](C)(C)C)OCCCCC (stereo not drawn)
IC50 ([4]; Homo sapiens, HL-60, 48 h): 6.14 µM
IC50 [5]: 4.97 µM
IC50 [15]: 5.02 µM

CCCCCCCCCCCCCCCCSCC(COP(=O)([O-])OCC[N+](C)(C)C)OCC (stereo in doubt; 2)
IC50 [4]: 2.25 µM
IC50 [7]: 3.11 µM
IC50 [11]: 2.19 µM

CCCCCCCCCCCCCCCCSCC(COP(=O)([O-])OCC[N+](C)(C)C)OCC (stereo in doubt; 5)
IC50 [4]: 6.75 µM

CCCCCCCCCCCCCCCCCCOCC(COP(=O)([O-])OCC[N+](C)(C)C)OC (stereo not drawn) [EDELFOSINE]
IC50 [17]: 2.48 µM
IC50 [18]: 2.38 µM
IC50 [19]: 2.41 µM

— ChEMBL document CHEMBL1126734, “Synthesis of phosphocholine and quaternary amine ether lipids and evaluation of in vitro antineoplastic activity” (1993)
